{"data": "Published values gathered from unrelated publications", "target": "Calcium/calmodulin-dependent protein kinase type II subunit gamma (CAMK2G, Homo sapiens, UniProt Q13555)", "note": "Compare with care: the assays were run in different laboratories."}
{"Compound": "CN(C)c1ncc(F)c(-c2cnn3ncccc23)n1", "test": "binding", "setting": "1 µM", "remaining binding [%]": 90}
{"Compound": "c1cncc(-c2cccc(Nc3nccc(NC4CCCCC4)n3)c2)c1", "test": "binding, competition with immobilised ligand", "setting": "10 µM", "remaining binding [%]": 80}
{"Compound": "CCCOc1ccc([C@H]2[C@H](C(=O)O)[C@@H](c3ccc4c(c3)OCO4)CN2CC(=O)Nc2c(CC)cccc2CC)cc1", "test": "cell-free assay, competition with immobilised ligand", "setting": "1 µM", "remaining binding [%]": 95}
{"Compound": "O=C(c1ccc(Nc2ncc(Cl)c(-c3ccc(Cl)s3)n2)cc1)N1CCC(N2CCCC2)CC1", "test": "binding, competition with immobilised ligand", "setting": "1 µM", "remaining binding [%]": 80}
{"Compound": "CS(=O)(=O)NCC[C@H](NC(=O)c1cncc2c1cnn2-c1ccc(F)cc1)c1ccnc(S(C)(=O)=O)c1", "test": "cell-free assay, competition with immobilised ligand", "setting": "1 µM", "remaining binding [%]": 99}
{"Compound": "C[C@@H](c1ccc(-n2cnc3c(N)ncnc32)cc1)N1CCc2nn(C)c(Cc3ccccc3)c2C1=O", "test": "binding, competition with immobilised ligand", "setting": "0.1 µM", "remaining binding [%]": 94}
{"Compound": "CN(c1nccc(-c2cnn3ncccc23)n1)C1CC1", "test": "binding", "setting": "1 µM", "remaining binding [%]": 100}
{"Compound": "FC(F)(F)c1ccc2c(c1)nc(-c1cccnc1)n2C1CC1", "test": "cell-free assay, competition with immobilised ligand", "setting": "1 µM", "remaining binding [%]": 100}
{"Compound": "c1cnn2ncc(-c3ccnc(N4CCC45COC5)n3)c2c1", "test": "binding", "setting": "1 µM", "remaining binding [%]": 91}
{"Compound": "COc1cnc(Nc2cccc(S(N)(=O)=O)c2)nc1N1CCN(c2ccccc2)C(=O)C1", "test": "binding, competition with immobilised ligand", "setting": "1 µM", "remaining binding [%]": 100}
{"Compound": "CN(C)C(=O)Cn1cc(-c2nc([C@@](C)(c3ccc(-c4cnc(N)nc4)cc3)C3CC3)no2)cn1", "test": "cell-free assay, competition with immobilised ligand", "setting": "1 µM", "remaining binding [%]": 100}
{"Compound": "CN(C)c1nccc(-c2cnc3ncccn23)n1", "test": "binding", "setting": "1 µM", "remaining binding [%]": 100}
{"Compound": "CNC(=O)[C@@H]1CC[C@@H](n2c(-c3ccc4cnccc4c3)nc3ccc(C(=O)NCc4cccc(C(N)=O)c4)cc32)C1", "test": "binding, competition with immobilised ligand", "setting": "1 µM", "remaining binding [%]": 100}
{"Compound": "COc1cc(-c2cn(C3CCc4ccccc4N(CC(F)(F)F)C3=O)nn2)ccc1-n1ccc(C)n1 (stereo not drawn)", "test": "cell-free assay, competition with immobilised ligand", "setting": "1 µM", "remaining binding [%]": 100}
{"Compound": "COc1ncc2cc3ccccc3nc2c1C#N", "test": "cell-free assay, competition with immobilised ligand", "setting": "5 µM", "remaining binding [%]": 92}
{"Compound": "CCN1CCN(Cc2ccc(C(=O)Nc3ccc(C)c(Oc4ccc5c(c4)CC(=O)N5)c3)cc2C(F)(F)F)CC1", "test": "binding, competition with immobilised ligand", "setting": "1 µM", "remaining binding [%]": 97}
{"Compound": "CCS(=O)(=O)c1cc2cc(C[C@](O)(CC(C)(C)c3ccc(F)cc3C(N)=O)C(F)(F)F)[nH]c2cn1", "test": "cell-free assay, competition with immobilised ligand", "setting": "1 µM", "remaining binding [%]": 100}
{"Compound": "O=C(NCCCN1CCOCC1)c1ccc(Nc2ncc(Cl)c(-c3ccc(Cl)s3)n2)cc1", "test": "binding, competition with immobilised ligand", "setting": "1 µM", "remaining binding [%]": 77}
{"Compound": "N[C@@H]1CCN(c2nccc(-c3cnn4ncccc34)n2)C1", "test": "binding", "setting": "1 µM", "remaining binding [%]": 100}
{"Compound": "Cc1cnc(Nc2ccc(C(=O)N3CCC(N4CCCC4)CC3)cc2)nc1-c1cc2ccccc2s1", "test": "binding, competition with immobilised ligand", "setting": "1 µM", "remaining binding [%]": 74}
{"Compound": "O=C(Nc1c[nH]nc1C(=O)NC1CCNCC1)c1cc(F)cc(F)c1", "test": "binding, competition with immobilised ligand", "setting": "1 µM", "remaining binding [%]": 100}
